Drawing on ChEMBL document CHEMBL4732268, “Discovery of a Potent and Selective Covalent p300/CBP Inhibitor” (ACS Med Chem Lett, 2021), this text covers IC50, EC50 and Ratio for eight compounds.

The nature of experiment [1]: Inhibition of human p300-BHC domain (residues 1036-1822)/CBP-BHC domain (residues 1072-1859) expressed in Bac-to-Bac Baculovirus expression system assessed as inhibition of lysine residues acetylation in Histone H4 synthetic substrate preincubated for 30 mins followed by addition of substrate and acetyl coenzyme A and measured after 1 hr by TR-FRET assay. (TR-FRET usually uses a lanthanide donor and a delayed reading to cut background.)

Experiment [2] can be described thus: Inhibition of human p300/CBP in human PC-3 cells assessed as decrease in H3K27 acetylation measured after 3 hrs by Fluorescence based plate reader assay. The experiment is classed as cell-based. The following applies: PC-3, 3 h. In short, it runs like this: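 PC-3 cells were treated with compound for 3 h, and the reduction in H3K27 acetylation was measured.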

The subject of another experiment is LNCaP-Clone-FGC. Description: Antiproliferative activity against AR-positive human LNCaP-Clone-FGC cells assessed as inhibition of cell proliferation measured after 5 days by luminiscent plate reader method. The format is functional, cell-based. The following applies: 120 h. In short, it runs like this:
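LNCaP-FGC cells (androgen receptor-positive) were treated with compound for 5 days, then proliferation was read in a cell-growth assay. EC50 was derived from N = 2.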

For another experiment, the system named is DU-145. Description: Antiproliferative activity against human DU-145 cells assessed as inhibition of cell proliferation measured after 5 days by luminiscent plate reader method. To be noted: DU-145, 120 h. The format is functional, cell-based. In short, it runs like this:
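DU-145 cells (androgen receptor-negative) were treated with compound for 5 days, then proliferation was read in a cell-growth assay. EC50 was derived from the dose response.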

The nature of experiment [3]: Inhibition of human p300/CBP in human PC-3 cells assessed as decrease in H3K27 acetylation measured after 24 hrs by Fluorescence based plate reader assay. The experiment is classed as cell-based. The following applies: PC-3, 24 h.
Experiment [4] can be described thus: Inhibition of human p300/CBP in human PC-3 cells assessed as decrease in H3K27 acetylation incubated for 24 hrs followed by compound washout and measured after 1 hr by Fluorescence based plate reader assay. The format is cell-based. In short, it runs like this:
(§1)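 Washout assay. PC-3 cells were incubated with compound for 24 h, washed, and given fresh compound-free medium. Incubation then continued, and H3K27 acetylation was measured at set times from 1 to 48 h after washout. Inhibition is reported as EC50.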

Experiment [5] is described as follows: Inhibition of human p300/CBP in human PC-3 cells assessed as decrease in H3K27 acetylation incubated for 24 hrs followed by compound washout and measured after 2 hr by Fluorescence based plate reader assay. The experiment is classed as cell-based. In short, it runs like this:
as §1

Experiment [6] is described as follows: Inhibition of human p300/CBP in human PC-3 cells assessed as decrease in H3K27 acetylation incubated for 24 hrs followed by compound washout and measured after 4 hr by Fluorescence based plate reader assay. The experiment is classed as cell-based. In short, it runs like this: as §1
Experiment [7] is described as follows: Inhibition of human p300/CBP in human PC-3 cells assessed as decrease in H3K27 acetylation incubated for 24 hrs followed by compound washout and measured after 8 hr by Fluorescence based plate reader assay. The format is cell-based. In short, it runs like this: as §1
Experiment [8] in a line: Inhibition of human p300/CBP in human PC-3 cells assessed as decrease in H3K27 acetylation incubated for 24 hrs followed by compound washout and measured after 24 hr by Fluorescence based plate reader assay. The format is cell-based. The following applies: PC-3, 24 h. In short, it runs like this:
as §1

Experiment [9] in a line: Inhibition of human p300/CBP in human PC-3 cells assessed as decrease in H3K27 acetylation incubated for 24 hrs followed by compound washout and measured after 48 hr by Fluorescence based plate reader assay. The experiment is classed as cell-based. The method, boiled down:
as §1

Experiment [10] is described as follows: Inhibition of human p300/CBP in human PC-3 cells assessed as decrease in H3K27 acetylation measured after 48 hrs by Fluorescence based plate reader assay. The format is cell-based. To be noted: PC-3, 48 h.
The species entered for experiment [11] is Homo sapiens. Nature of the experiment: Ratio of EC50 for human p300/CBP in human PC-3 cells incubated for 24 hrs and measured 1 hr post washout to EC50 for human p300/CBP in human PC-3 cells measured after 24 hrs. The experiment is classed as cell-based.
The species named for experiment [12] is Homo sapiens. Description: Ratio of EC50 for human p300/CBP in human PC-3 cells incubated for 24 hrs and measured 2 hr post washout to EC50 for human p300/CBP in human PC-3 cells measured after 24 hrs. The format is cell-based.
The species named for experiment [13] is Homo sapiens. Nature of the experiment: Ratio of EC50 for human p300/CBP in human PC-3 cells incubated for 24 hrs and measured 4 hr post washout to EC50 for human p300/CBP in human PC-3 cells measured after 24 hrs. The experiment is classed as cell-based.
For experiment [14], the species on record is Homo sapiens. Description: Ratio of EC50 for human p300/CBP in human PC-3 cells incubated for 24 hrs and measured 8 hr post washout to EC50 for human p300/CBP in human PC-3 cells measured after 24 hrs. The format is cell-based.
The species named for experiment [15] is Homo sapiens. Description: Ratio of EC50 for human p300/CBP in human PC-3 cells incubated for 24 hrs and measured 24 hr post washout to EC50 for human p300/CBP in human PC-3 cells measured after 24 hrs. The format is cell-based.
Experiment [16] is filed under the species Homo sapiens. Description: Ratio of EC50 for human p300/CBP in human PC-3 cells incubated for 24 hrs and measured 48 hr post washout to EC50 for human p300/CBP in human PC-3 cells measured after 24 hrs. The experiment is classed as cell-based.
Experiment [17] is filed under the species Homo sapiens. Nature of the experiment: Ratio of EC50 for human p300/CBP in human PC-3 cells measured after 48 hr to EC50 for human p300/CBP in human PC-3 cells measured after 24 hrs. The experiment is classed as cell-based.

As usually defined, the IC50 is the concentration that gives 50% inhibition. In the case of `C=CC(=O)Nc1ccc(NC(=O)Nc2ccc3c(c2)CC[C@@]32OC(=O)N(CC(=O)N(Cc3ccc(F)cc3)[C@@H](C)C(F)(F)F)C2=O)cc1`, in experiment [1], the IC50 is 22.1 µM.

Regarding `C=CS(=O)(=O)c1ccc(NC(=O)Nc2ccc3c(c2)CC[C@@]32OC(=O)N(CC(=O)N(Cc3ccc(F)cc3)[C@@H](C)C(F)(F)F)C2=O)cc1`, the IC50 in experiment [1] came out at 4.27 µM.

As to `C=CS(=O)(=O)Nc1ccc(NC(=O)Nc2ccc3c(c2)CC[C@@]32OC(=O)N(CC(=O)N(Cc3ccc(F)cc3)[C@@H](C)C(F)(F)F)C2=O)cc1`, the IC50 in experiment [1] was determined as 3.02 µM.

What is called EC50 is the concentration needed to bring the measured effect to its halfway point. In the case of `C=CC(=O)Nc1cccc(NC(=O)Nc2ccc3c(c2)CC[C@@]32OC(=O)N(CC(=O)N(Cc3ccc(F)cc3)[C@@H](C)C(F)(F)F)C2=O)c1`, in experiment [1], the IC50 worked out at 0.166 µM. In addition, the EC50 turned out to be 0.037 µM in experiment [2]; 0.087 µM in the experiment with LNCaP-Clone-FGC; 1.37 µM with DU-145; 0.011 µM in [3]; 0.015 µM in experiment [4]; 0.017 µM in experiment [5]. In addition, the EC50 in experiment [6] worked out at 0.024 µM; in experiment [7], 0.129 µM; in experiment [8], 0.544 µM; in [9] it was 0.656 µM; in experiment [10], 0.021 µM. For the same compound, the Ratio in the experiment filed under Homo sapiens [11] was found to be 1.3; in the experiment listed under Homo sapiens [12], 1.5; in the experiment listed under Homo sapiens [13], 2.1; in the experiment listed under Homo sapiens [14], 11.3; in the experiment filed under Homo sapiens [15], 47.8; in the experiment filed under Homo sapiens [16], 57.7. The Ratio in the experiment listed under Homo sapiens [17] turned out to be 1.8.

For `C=CC(=O)N1CCCN(C(=O)Nc2ccc3c(c2)CC[C@@]32OC(=O)N(CC(=O)N(Cc3ccc(F)cc3)[C@@H](C)C(F)(F)F)C2=O)C1`, the IC50 in experiment [1] worked out at 2 µM.

Regarding `CNC(=O)Nc1ccc2c(c1)CC[C@@]21OC(=O)N(CC(=O)N(Cc2ccc(F)cc2)[C@@H](C)C(F)(F)F)C1=O` [A-485], the EC50 in experiment [2] was 0.103 µM; in the experiment on LNCaP-Clone-FGC it was 0.35 µM; in experiment [3], 0.227 µM; in [4], over 10 µM; in [5], over 10 µM; in [6], over 10 µM. Further, the EC50 in [7] was over 10 µM; in [8], over 10 µM; in experiment [9], over 10 µM; in experiment [10], 0.253 µM.

For `C=CS(=O)(=O)Nc1cccc(NC(=O)Nc2ccc3c(c2)CC[C@@]32OC(=O)N(CC(=O)N(Cc3ccc(F)cc3)[C@@H](C)C(F)(F)F)C2=O)c1`, the IC50 in experiment [1] is 0.604 µM. Besides, the half-maximal effective concentration (EC50) in experiment [2] came out at 1.23 µM.

In the case of `C=CC(=O)NCC(C)(C)CNC(=O)Nc1ccc2c(c1)CC[C@@]21OC(=O)N(CC(=O)N(Cc2ccc(F)cc2)[C@@H](C)C(F)(F)F)C1=O`, the half-inhibitory concentration (IC50) in [1] stood at 0.185 µM. The EC50 in experiment [2] stood at 0.048 µM; in the experiment on LNCaP-Clone-FGC it was 0.177 µM.
